Data as given in ChEMBL document CHEMBL1125276 (J Med Chem, 1991).

Key:
L1210 = test: Tested for the inhibition of L1210 cell proliferation.; format: functional, cell-based; conditions: Mus musculus
Outline: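 L1210 cells were grown in RPMI 1640 with 10% FCS, 2 mM L-glutamine and 10 mM HEPES (pH 7.4). Exponential-phase cells (10^5 cells/mL) were exposed for 24 h to 5 drug concentrations in triplicate, then pulsed 3 h with 0.5 µCi/mL [3H]thymidine. Cells were harvested onto filters and counted. IC50 is 50% inhibition of incorporation versus untreated cells, given as the mean of 2–5 independent experiments.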

P388 [1] = test: Compound was tested for T/C range at optimal dose of 0.25 mg/kg for antitumor activity against P388 leukemia cells in mice.; format: functional, Mus musculus
P388 [2] = test: Long-term survivors (LTS) for 60 days at optimal dose of 0.25 mg/kg for antitumor activity against P388 leukemia cells in 6 mice.; format: functional, Mus musculus
Tubulin = test: The compound tested for the inhibition of tubulin polymerization.; format: functional
Outline: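 Tubulin was partially purified from dog brain by polymerization/depolymerization cycles and used at 0.5 mg/mL. Compounds were added in DMSO (10 µL per 500 µL reaction) at 10^-6 to 10^-9 M, with DMSO-only controls. Polymerization was followed by turbidity at 350 nm. Rates from two separate experiments were plotted against concentration, and IC50 was read graphically.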

P388 [3] = test: Compound was tested for T/C range at optimal dose of 12.00 mg/kg for antitumor activity against P388 leukemia cells in mice.; format: functional, Mus musculus
P388 [4] = test: Long-term survivors (LTS) for 60 days at optimal dose of 12.00 mg/kg for antitumor activity against P388 leukemia cells in 5 mice.; format: functional, Mus musculus
P388 [5] = test: Compound was tested for T/C range at optimal dose of 0.5 mg/kg for antitumor activity against P388 leukemia cells in mice; value ranges from 160-447; format: functional, Mus musculus
P388 [6] = test: Long-term survivors (LTS) for 60 days at optimal dose of 0.5 mg/kg for antitumor activity against P388 leukemia cells in 54 mice.; format: functional, Mus musculus
P388 [7] = test: Compound was tested for T/C range at optimal dose of 5.00 mg/kg for antitumor activity against P388 leukemia cells in mice; value ranges from 149-224; format: functional, Mus musculus
P388 [8] = test: Long-term survivors (LTS) for 60 days at optimal dose of 5.00 mg/kg for antitumor activity against P388 leukemia cells in 12 mice.; format: functional, Mus musculus
P388 [9] = test: Compound was tested for T/C range at optimal dose of 0.5 mg/kg for antitumor activity against P388 leukemia cells in mice; value ranges from 151-480; format: functional, Mus musculus
P388 [10] = test: Long-term survivors (LTS) for 60 days at optimal dose of 0.5 mg/kg for antitumor activity against P388 leukemia cells in 96 mice.; format: functional, Mus musculus
P388 [11] = test: Compound was tested for T/C range at optimal dose of 3.0 mg/kg for antitumor activity against P388 leukemia cells in mice.; format: functional, Mus musculus
P388 [12] = test: Long-term survivors (LTS) for 60 days at optimal dose of 3.0 mg/kg for antitumor activity against P388 leukemia cells in 6 mice.; format: functional, Mus musculus
P388 [13] = test: Compound was tested for T/C range at optimal dose of 3.0 mg/kg for antitumor activity against P388 leukemia cells in mice; value ranges from 157-203; format: functional, Mus musculus
P388 [14] = test: Long-term survivors (LTS) for 60 days at optimal dose of 3.0 mg/kg for antitumor activity against P388 leukemia cells in 45 mice.; format: functional, Mus musculus
P388 [15] = test: Compound was tested for T/C range at optimal dose of 3.0 mg/kg for antitumor activity against P388 leukemia cells in mice; value ranges from 165-181; format: functional, Mus musculus
P388 [16] = test: Long-term survivors (LTS) for 60 days at optimal dose of 3.0 mg/kg for antitumor activity against P388 leukemia cells in 15 mice.; format: functional, Mus musculus
P388 [17] = test: Compound was tested for T/C range at optimal dose of 100 mg/kg for antitumor activity against P388 leukemia cells in mice; value ranges from 150-285; format: functional, Mus musculus
P388 [18] = test: Long-term survivors (LTS) for 60 days at optimal dose of 100 mg/kg for antitumor activity against P388 leukemia cells in 54 mice.; format: functional, Mus musculus

Which results are given for `CCOP(=O)(OCC)[C@H](C)NC(=O)[C@@]1(O)[C@H](O)[C@]2(CC)C=CCN3CC[C@@]4(c5cc([C@@]6(C(=O)OC)C[C@@H]7CN(CCc8c6[nH]c6ccccc86)C[C@](O)(CC)C7)c(OC)cc5N(C)[C@@H]14)[C@@H]32`?
IC50 (L1210): 0.4 nM; T/C (P388 [1]): 342%; LTS (P388 [2]): 2; IC50 (Tubulin): 200 nM

What does the source list for `C=CC[C@@H](NC(=O)[C@@]1(O)[C@H](O)[C@]2(CC)C=CCN3CC[C@@]4(c5cc([C@@]6(C(=O)OC)C[C@@H]7CN(CCc8c6[nH]c6ccccc86)C[C@](O)(CC)C7)c(OC)cc5N(C)[C@@H]14)[C@@H]32)P(=O)(OCC)OCC`?
IC50 (L1210): 26.4 nM; T/C (P388 [3]): 195%; LTS (P388 [4]): 0

`CCOP(=O)(OCC)C(NC(=O)[C@@]1(O)[C@H](O)[C@]2(CC)C=CCN3CC[C@@]4(c5cc([C@@]6(C(=O)OC)C[C@@H]7CN(CCc8c6[nH]c6ccccc86)C[C@](O)(CC)C7)c(OC)cc5N(C)[C@@H]14)[C@@H]32)C(C)C` (mixture of isomers) was tested. Which IC50 (L1210) did it give?
Its IC50 is 0.64 nM.

And the T/C (P388 [5])?
Its T/C is 160%.

And the LTS (P388 [6])?
The LTS was 11.

And the IC50 (Tubulin)?
Its IC50 is 300 nM.

`CCOP(=O)(OCC)C(Cc1ccccc1)NC(=O)[C@@]1(O)[C@H](O)[C@]2(CC)C=CCN3CC[C@@]4(c5cc([C@@]6(C(=O)OC)C[C@@H]7CN(CCc8c6[nH]c6ccccc86)C[C@](O)(CC)C7)c(OC)cc5N(C)[C@@H]14)[C@@H]32` (mixture of isomers) was tested. Which IC50 (L1210) did it give?
Its IC50 is 46 nM.

What about the T/C (P388 [7]) of the same compound?
Its T/C is 149%.

And the LTS (P388 [8])?
Its LTS is 0.

And the IC50 (Tubulin)?
The IC50 was 70 nM.

With `CCOP(=O)(OCC)C(C)NC(=O)[C@@]1(O)[C@H](O)[C@]2(CC)C=CCN3CC[C@@]4(c5cc([C@@]6(C(=O)OC)C[C@@H]7CN(CCc8c6[nH]c6ccccc86)C[C@](O)(CC)C7)c(OC)cc5N(C)[C@@H]14)[C@@H]32` (mixture of isomers) as the compound, how does the IC50 (L1210) read?
The IC50 was 2.5 nM.

What about the T/C (P388 [9]) of the same compound?
The T/C was 151%.

And the LTS (P388 [10])?
The LTS was 7.

What about the IC50 (Tubulin) of the same compound?
Its IC50 is 100 nM.

How did the IC50 (L1210) turn out when `CCCCCC(NC(=O)[C@@]1(O)[C@H](O)[C@]2(CC)C=CCN3CC[C@@]4(c5cc([C@@]6(C(=O)OC)C[C@@H]7CN(CCc8c6[nH]c6ccccc86)C[C@](O)(CC)C7)c(OC)cc5N(C)[C@@H]14)[C@@H]32)P(=O)(OCC)OCC` (mixture of isomers) was run?
Its IC50 is 3.97 nM.

And the T/C (P388 [11])?
Its T/C is 203%.

What about the LTS (P388 [12]) of the same compound?
The LTS was 0.

And the IC50 (Tubulin)?
The IC50 was 20 nM.

Which IC50 (L1210) does the source give for `CCOC(=O)CC(NC(=O)[C@@]1(O)[C@H](O)[C@]2(CC)C=CCN3CC[C@@]4(c5cc([C@@]6(C(=O)OC)C[C@@H]7CN(CCc8c6[nH]c6ccccc86)C[C@](O)(CC)C7)c(OC)cc5N(C)[C@@H]14)[C@@H]32)P(=O)(OCC)OCC` (mixture of isomers) here?
The IC50 was 2.77 nM.

What about the T/C (P388 [11]) of the same compound?
The T/C was 122%.

And the LTS (P388 [12])?
The LTS was 0.

What about the IC50 (Tubulin) of the same compound?
Its IC50 is 300 nM.

Which IC50 (L1210) does the source give for `CC[C@]1(O)C[C@@H]2CN(CCc3c([nH]c4ccccc34)[C@@](C(=O)OC)(c3cc4c(cc3OC)N(C)[C@H]3[C@@](O)(C(=O)OC)[C@H](OC(C)=O)[C@]5(CC)C=CCN6CC[C@]43[C@@H]65)C2)C1` [VINBLASTINE] here?
The IC50 was 3.15 nM.

What about the T/C (P388 [13]) of the same compound?
Its T/C is 157%.

What about the LTS (P388 [14]) of the same compound?
Its LTS is 2.

`CC[C@]1(O)C[C@H]2CN(CCc3c([nH]c4ccccc34)[C@@](C(=O)OC)(c3cc4c(cc3OC)N(C=O)[C@H]3[C@@](O)(C(=O)OC)[C@H](OC(C)=O)[C@]5(CC)C=CCN6CC[C@]43[C@@H]65)C2)C1` [VINCRISTINE] was tested. Which IC50 (L1210) did it give?
The IC50 was 4.85 nM.

What about the T/C (P388 [15]) of the same compound?
Its T/C is 165%.

And the LTS (P388 [16])?
The LTS was 0.

What about the IC50 (Tubulin) of the same compound?
Its IC50 is 500 nM.

Which results are given for `CCOC(=O)C(Cc1c[nH]c2ccccc12)NC(=O)[C@@]1(O)[C@H](O)[C@]2(CC)C=CCN3CC[C@@]4(c5cc([C@@]6(C(=O)OC)C[C@@H]7CN(CCc8c6[nH]c6ccccc86)C[C@](O)(CC)C7)c(OC)cc5N(C)[C@@H]14)[C@@H]32` (some centres not stated) [VINTRYPOL]?
T/C (P388 [17]): 150%; LTS (P388 [18]): 2; IC50 (Tubulin): 200 nM
